Assay results from ChEMBL document CHEMBL1799953, “Backbone cyclic peptide inhibitors of protein kinase B (PKB/Akt)” (J Med Chem, 2011).
pIC50: −log10 of the molar value. *1 amine or outer side, *2 acyl side, *3 side chain or, on linkers, in order; H or OH if unused. Where a SMILES comes first, the peptide text is derived from it. Bridges are numbered along the chain shown (N, C = ends). [ ]: non-standard residue; d: D form. N(6-aminohexyl)Gly = O=C(CN(CCCCCCN[*:3])[*:1])[*:2]; NGly(3-aminopropyl) = O=C(CN(CCCN[*:3])[*:1])[*:2]; N(2-Aminoethyl)Gly = O=C(CN(CCN[*:3])[*:1])[*:2]; Heptanedioyl = O=C(CCCCCC(=O)[*:2])[*:1]; Adipoyl = O=C(CCCCC(=O)[*:2])[*:1]; Glutaryl = O=C(CCCC(=O)[*:2])[*:1]; Gly(N-2-aminoethyl) = NCCNCC(=O)O; Cha = N[C@@H](CC1CCCCC1)C(=O)O; Gly(N(CH2)3NH2) = NCCCNCC(=O)O; Suc = O=C(CCC(=O)[*:2])[*:1]; hLeu = CC(C)CC[C@H](N)C(=O)O; Nva = CCC[C@H](N)C(=O)O; Dap = NC[C@H](N)C(=O)O; CO = O=C([*:1])[*:2]; Nlys = NCCCCNCC(=O)O

Molecular target: T1, RAC-alpha serine/threonine-protein kinase (Homo sapiens, UniProt P31749)
T1 sequence (P31749 whole entry): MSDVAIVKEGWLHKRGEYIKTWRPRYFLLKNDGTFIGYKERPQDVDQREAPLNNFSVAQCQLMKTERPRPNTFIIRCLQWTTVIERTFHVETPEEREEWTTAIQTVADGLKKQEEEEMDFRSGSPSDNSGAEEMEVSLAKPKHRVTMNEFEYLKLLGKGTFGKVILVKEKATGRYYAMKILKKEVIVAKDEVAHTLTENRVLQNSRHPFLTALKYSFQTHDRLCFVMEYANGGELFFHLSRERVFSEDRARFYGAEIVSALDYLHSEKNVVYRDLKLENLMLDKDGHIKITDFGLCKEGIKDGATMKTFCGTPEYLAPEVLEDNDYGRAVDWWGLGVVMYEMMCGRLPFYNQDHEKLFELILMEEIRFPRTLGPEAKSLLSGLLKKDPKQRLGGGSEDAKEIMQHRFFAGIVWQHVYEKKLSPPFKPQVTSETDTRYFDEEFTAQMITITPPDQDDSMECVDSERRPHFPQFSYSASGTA
Assay: Inhibition of Akt using RPRTSSF peptide and [gamma32]ATP at 5 uM by cell-free radioactive assay relative to control
Outline: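 Cell-free 32P kinase assay: HisΔPHPKBEEEFlag (0.005 units, one-step Ni-NTA partial purification), 50 mM Hepes pH 7.4, 0.1 mM EGTA, 0.1% 2-mercaptoethanol, 10 mM magnesium acetate, 3 μM RPRTSSF substrate, 10 μM [γ32P]ATP (1 μCi/well). Inhibitor at 5 μM. Activity loss expressed as percent of uninhibited reaction.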

inhibition [%] | Compound
100 | CCC[C@@H]1NC(=O)[C@H](CCCNC(=N)N)NC(=O)CN(C(=O)[C@@H](N)CCCNC(=N)N)CCNC(=O)NCCCCCCN(CC(N)=O)C(=O)[C@H](CCC(C)C)NC(=O)[C@H](CN)NC(=O)[C@H](Cc2ccc(O)cc2)NC1=O (H-R[N(2-Aminoethyl)Gly]R[Nva]Y[Dap][hLeu][N(6-aminohexyl)Gly]-NH2; linker 2-8 via CO)
98 | CCC[C@@H]1NC(=O)[C@H](CCCNC(=N)N)NC(=O)CN(C(=O)[C@@H](N)CCCNC(=N)N)CCNC(=O)NCCCN(CC(N)=O)C(=O)[C@H](CCC(C)C)NC(=O)[C@H](CN)NC(=O)[C@H](Cc2ccc(O)cc2)NC1=O (H-R[N(2-Aminoethyl)Gly]R[Nva]Y[Dap][hLeu][NGly(3-aminopropyl)]-NH2; linker 2-8 via CO)
100 | CCC[C@@H]1NC(=O)[C@H](CCCNC(=N)N)NC(=O)CN(C(=O)[C@@H](N)CCCNC(=N)N)CCCCCCNC(=O)NCCCN(CC(N)=O)C(=O)[C@H](CCC(C)C)NC(=O)[C@H](CN)NC(=O)[C@H](Cc2ccc(O)cc2)NC1=O (H-R[N(6-aminohexyl)Gly]R[Nva]Y[Dap][hLeu][NGly(3-aminopropyl)]-NH2; linker 2-8 via CO)
100 | CCC[C@@H]1NC(=O)[C@H](CCCNC(=N)N)NC(=O)CN(C(=O)[C@@H](N)CCCNC(=N)N)CCCNC(=O)NCCCCCCN(CC(N)=O)C(=O)[C@H](CCC(C)C)NC(=O)[C@H](CN)NC(=O)[C@H](Cc2ccc(O)cc2)NC1=O (H-R[NGly(3-aminopropyl)]R[Nva]Y[Dap][hLeu][N(6-aminohexyl)Gly]-NH2; linker 2-8 via CO)
100 | CCC[C@@H]1NC(=O)[C@H](CCCNC(=N)N)NC(=O)CN(C(=O)[C@@H](N)CCCNC(=N)N)CCCCNC(=O)NCCCCN(CC(N)=O)C(=O)[C@H](CCC(C)C)NC(=O)[C@H](CN)NC(=O)[C@H](Cc2ccc(O)cc2)NC1=O (H-R[Nlys]R[Nva]Y[Dap][hLeu][Nlys]-NH2; linker 2-8 via CO)
18 | CCC[C@@H]1NC(=O)[C@H](CCCNC(=N)N)NC(=O)[C@@H]2CCCN2C(=O)[C@H](CCCNC(=N)N)NC(=O)CCCCC(=O)NCCCCN(CC(N)=O)C(=O)[C@H](CCC(C)C)NC(=O)[C@H](CN)NC(=O)[C@H](Cc2ccc(O)cc2)NC1=O (RPR[Nva]Y[Dap][hLeu][Nlys]-NH2; linker N-8 via Adipoyl)
14 | CCC[C@@H]1NC(=O)[C@H](CCCNC(=N)N)NC(=O)[C@@H]2CCCN2C(=O)[C@H](CCCNC(=N)N)NC(=O)CCCC(=O)NCCCCN(CC(N)=O)C(=O)[C@H](CCC(C)C)NC(=O)[C@H](CN)NC(=O)[C@H](Cc2ccc(O)cc2)NC1=O (RPR[Nva]Y[Dap][hLeu][Nlys]-NH2; linker N-8 via Glutaryl)
16 | CCC[C@@H]1NC(=O)[C@H](CCCNC(=N)N)NC(=O)[C@@H]2CCCN2C(=O)[C@H](CCCNC(=N)N)NC(=O)CCCCCC(=O)NCCCCN(CC(N)=O)C(=O)[C@H](CCC(C)C)NC(=O)[C@H](CN)NC(=O)[C@H](Cc2ccc(O)cc2)NC1=O (RPR[Nva]Y[Dap][hLeu][Nlys]-NH2; linker N-8 via Heptanedioyl)
13 | CCC[C@@H]1NC(=O)[C@H](CCCNC(=N)N)NC(=O)[C@@H]2CCCN2C(=O)[C@H](CCCNC(=N)N)NC(=O)CCC(=O)NCCCCN(CC(N)=O)C(=O)[C@H](CCC(C)C)NC(=O)[C@H](CN)NC(=O)[C@H](Cc2ccc(O)cc2)NC1=O (RPR[Nva]Y[Dap][hLeu][Nlys]-NH2; linker N-8 via Suc)

Molecular target: T1, RAC-alpha serine/threonine-protein kinase
Assay: Inhibition of Akt using RPRTSSF peptide and [gamma32]ATP by cell-free radioactive assay
Outline: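 Same reaction: HisΔPHPKBEEEFlag (0.005 units), 50 mM Hepes pH 7.4, 0.1 mM EGTA, 0.1% 2-mercaptoethanol, 10 mM magnesium acetate, 3 μM RPRTSSF, 10 μM [γ32P]ATP. Peptide stock concentration determined by UV spectrophotometry; reference peptide run in every assay.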

pIC50 | Compound
6.07 | CCC[C@H](NC(=O)[C@H](CCCN=C(N)N)NC(=O)[C@H](CN)NC(=O)[C@@H](N)CCCN=C(N)N)C(=O)N[C@@H](Cc1ccc(O)cc1)C(=O)N[C@@H](CN)C(=O)N[C@@H](CCC(C)C)C(N)=O
5.67 | CCC[C@H](NC(=O)[C@H](CCCN=C(N)N)NC(=O)[C@H](CCCCN)NC(=O)[C@@H](N)CCCN=C(N)N)C(=O)N[C@@H](Cc1ccc(O)cc1)C(=O)N[C@@H](CN)C(=O)N[C@@H](CCC(C)C)C(N)=O
6.02 | CCC[C@H](NC(=O)[C@H](CCCN=C(N)N)NC(=O)[C@H](CC1CCCCC1)NC(=O)[C@@H](N)CCCN=C(N)N)C(=O)N[C@@H](Cc1ccc(O)cc1)C(=O)N[C@@H](CN)C(=O)N[C@@H](CCC(C)C)C(N)=O (H-R[Cha]R[Nva]Y[Dap][hLeu]-NH2)
6.49 | CCC[C@H](NC(=O)[C@H](CCCN=C(N)N)NC(=O)CN(CCCN)C(=O)[C@@H](N)CCCN=C(N)N)C(=O)N[C@@H](Cc1ccc(O)cc1)C(=O)N[C@@H](CN)C(=O)N[C@@H](CCC(C)C)C(=O)N(CCN)CC(N)=O (H-R[Gly(N(CH2)3NH2)]R[Nva]Y[Dap][hLeu][Gly(N-2-aminoethyl)]-NH2)
6.54 | CCC[C@@H]1NC(=O)[C@H](CCCNC(=N)N)NC(=O)CN(C(=O)[C@@H](N)CCCNC(=N)N)CCNC(=O)NCCCCCCN(CC(N)=O)C(=O)[C@H](CCC(C)C)NC(=O)[C@H](CN)NC(=O)[C@H](Cc2ccc(O)cc2)NC1=O (H-R[N(2-Aminoethyl)Gly]R[Nva]Y[Dap][hLeu][N(6-aminohexyl)Gly]-NH2; linker 2-8 via CO)
6.04 | CCC[C@@H]1NC(=O)[C@H](CCCNC(=N)N)NC(=O)CN(C(=O)[C@@H](N)CCCNC(=N)N)CCNC(=O)NCCCN(CC(N)=O)C(=O)[C@H](CCC(C)C)NC(=O)[C@H](CN)NC(=O)[C@H](Cc2ccc(O)cc2)NC1=O (H-R[N(2-Aminoethyl)Gly]R[Nva]Y[Dap][hLeu][NGly(3-aminopropyl)]-NH2; linker 2-8 via CO)
6.80 | CCC[C@@H]1NC(=O)[C@H](CCCNC(=N)N)NC(=O)CN(C(=O)[C@@H](N)CCCNC(=N)N)CCCCCCNC(=O)NCCCN(CC(N)=O)C(=O)[C@H](CCC(C)C)NC(=O)[C@H](CN)NC(=O)[C@H](Cc2ccc(O)cc2)NC1=O (H-R[N(6-aminohexyl)Gly]R[Nva]Y[Dap][hLeu][NGly(3-aminopropyl)]-NH2; linker 2-8 via CO)
6.49 | CCC[C@@H]1NC(=O)[C@H](CCCNC(=N)N)NC(=O)CN(C(=O)[C@@H](N)CCCNC(=N)N)CCCNC(=O)NCCCCCCN(CC(N)=O)C(=O)[C@H](CCC(C)C)NC(=O)[C@H](CN)NC(=O)[C@H](Cc2ccc(O)cc2)NC1=O (H-R[NGly(3-aminopropyl)]R[Nva]Y[Dap][hLeu][N(6-aminohexyl)Gly]-NH2; linker 2-8 via CO)
6.77 | CCC[C@@H]1NC(=O)[C@H](CCCNC(=N)N)NC(=O)CN(C(=O)[C@@H](N)CCCNC(=N)N)CCCCNC(=O)NCCCCN(CC(N)=O)C(=O)[C@H](CCC(C)C)NC(=O)[C@H](CN)NC(=O)[C@H](Cc2ccc(O)cc2)NC1=O (H-R[Nlys]R[Nva]Y[Dap][hLeu][Nlys]-NH2; linker 2-8 via CO)
